# Screening results deposited in PubChem BioAssay by several laboratories.
# Compounds with a hit are over-represented: about 5.4% of the library has one in this group of screens.
# Ecoli tolC: growth inhibitors of E. coli BW25113 tolC mutant; actives 2.2% (n = 65,000); AID 573; growth inhibition, % at 10 µM (by protocol); OD615;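 active = growth inhibition at or above a cutoff equal to the mean over every tested compound plus 3 SD, cut at about 60% in these data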;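 also: growth measured after 20 h incubation at 37 °C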
#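 System: E. coli ΔtolC::kan strain BW25113; Buffer or medium: LB broth supplemented with 50 µg/mL kanamycin; Compound: 10 µM final, single dose; Incubation: bacterial growth with compound for 20 h at 37 °C; Signal: A615 absorbance measurement; Evaluation: growth inhibition in percent.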
# PostGolgi ctrl: growth of the yeast control strain, post-Golgi counter-screen. actives 5% (n = 98,000). inhibition, % at 10 µM. efflux-deficient yeast background strain, growth absorbance A615, 16 h
# PLAP act: human PLAP activation; P05187; purified PLAP enzyme, luminescent substrate read-out; active compounds read high; activation fold at 20 µM; actives 1.2% (n = 96,000); in the data active = activation fold above about 2
# E coli WT exp: growth inhibitors of E. coli BW25113 wild type. OD600 absorbance. growth inhibition, % at 100 µM. actives 0.15% (n = 98,000);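 active = growth inhibition above about 50% at one test dose, limit read from the data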;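 also: growth measured after 20 h incubation at 37 °C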
# HePTP inh: human HePTP phosphatase inhibition; recombinant HePTP phosphatase activity, OD absorbance; inhibition, % at 20 µM; actives 0.64% (n = 110,000); AID 521; in the data active = inhibition above about 50%;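 also: plate controls were vehicle for no effect and reference inhibitor for full effect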
# Target sequence (P35236 whole entry, looked up): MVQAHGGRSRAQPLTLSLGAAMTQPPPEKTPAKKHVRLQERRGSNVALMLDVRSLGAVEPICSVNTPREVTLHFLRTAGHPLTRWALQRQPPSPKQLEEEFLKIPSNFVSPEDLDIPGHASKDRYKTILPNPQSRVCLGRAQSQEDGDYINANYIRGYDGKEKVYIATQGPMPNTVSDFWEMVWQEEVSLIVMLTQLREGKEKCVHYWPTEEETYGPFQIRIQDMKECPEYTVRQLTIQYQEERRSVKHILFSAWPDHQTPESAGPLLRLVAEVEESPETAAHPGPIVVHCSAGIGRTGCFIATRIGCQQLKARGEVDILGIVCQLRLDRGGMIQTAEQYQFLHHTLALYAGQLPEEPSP
# PostGolgi yeast: growth inhibition of a yeast mutant, post-Golgi transport screen; post-Golgi transport phenotypic cell assay; actives 0.9% (n = 98,000); inhibition, % at 10 µM;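 also: yeast cells grown in 1536-well plates; yeast grown about 18 h at 30C before absorbance read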
# An asterisk follows results filed as active; nt = not tested or not shown; ! = a repeat was not active. Rule as the data show it, unless noted: active = inhibition above about 30%; inactive = the rest.
SMILES,Ecoli tolC,PostGolgi ctrl,PLAP act,E coli WT exp,HePTP inh,PostGolgi yeast
O=S(=O)(Nc1nc2ccccc2s1)c1ccc(Cl)s1,nt,31*,1,9,nt,8
c1ccc(Cc2nnc(N3CCOCC3)c3ccccc23)cc1,nt,45*,0.9,7,nt,1
O=C(NCC1COc2ccccc2O1)c1ccc(Cl)cc1 (stereo not given),23,25,0.8,4,-4,58*
O=C(Nc1ccccc1O)c1cccs1,nt,nt,nt,nt,-3,nt
CCN(c1ccccc1)S(=O)(=O)c1ccc(C(=O)Nc2nnc(COC)o2)cc1,95*,8,1.5,11,-5,-3
O=C1NC(=O)/C(=C\c2ccccc2Oc2ccc(F)c(F)c2)S1,nt,43*,1,-22,nt,12
O=C(Cc1ccccc1)Oc1cccc2c(OC(=O)Cc3ccccc3)cccc12,nt,nt,nt,nt,-4,nt
Cc1c2c(nc3c(C(=O)NC4CCCCC4C)cnn13)CCCC2 (stereo not given),37,56*,1.1,2,4,-2
Cc1sc(NC(=O)/C=C/c2ccccc2)c(C(N)=O)c1C,nt,nt,nt,nt,14,nt
CCn1cc(C(=O)NCc2ccccc2)c(=O)c2cc(F)c(N3CCN(C(=O)c4ccco4)CC3)cc21,nt,30,1.6,45,nt,-1
Cc1cc(C(F)(F)F)nn1CC(=O)NNC(=S)NCC(C)C,nt,-3,2.6*,7,nt,9
O=C1c2ccccc2C(Nc2ccc(Cl)cn2)N1Cc1ccccc1 (stereo not given),nt,58*,1.2,9,nt,3
CCC(=O)N1CCN(c2cc(C)c([N+](=O)[O-])cc2F)CC1,nt,nt,nt,nt,-5,nt
CCOC(=O)c1sc(N/N=C/c2ccccc2)nc1C,nt,nt,nt,nt,10,nt
Cc1ccc(S(=O)(=O)N/N=C2/CC(c3ccccc3)Oc3ccccc32)cc1 (stereo not given),nt,33*,1.1,-7,nt,10
Cc1noc(NS(=O)(=O)c2ccc(NC(=O)CSc3nc4ccccc4[nH]3)cc2)c1C,11,37*,1.1,7,3,-2
CN1CCN(C(=O)CC23CC4CC(CC(C4)C2)C3)CC1,-15,19,1.2,-3,104*!,6
CN1CCN(NC(=S)Nc2cccc(Cl)c2)CC1,nt,nt,nt,nt,2,nt
CCOC(=O)N1CCN(C(=O)Nc2ccc(Cl)cc2)CC1,-8,36*,0.8,-1,12,-4
CN(Cc1ccccc1)C1CC(=O)N(c2ccc(C(=O)O)cc2)C1=O (stereo not given),-12,42*,0.8,-6,-13,-2
CC(C)CCc1c(O)nc(SCCN2CCOCC2)n(-c2ccccc2)c1=O,nt,nt,nt,nt,-9,nt
COc1ccc(OC)c(-n2c(=S)[nH]c3cc(C(=O)N4CCC(C(N)=O)CC4)ccc3c2=O)c1,nt,-6,1.2,-7,nt,17
Cc1ccccc1N=C(NOCc1ccc(Cl)cc1Cl)c1nonc1N,nt,35*,0.3,-15,nt,-5
CCCCNC(=O)Cn1c2c(c(-c3ccccc3Cl)cc1=O)CCC2,nt,0,1.5,2,nt,7
O=C(c1ccccc1)N1CCN(C(=O)c2nn3c(C(F)(F)F)cc(-c4cccs4)nc3c2Br)CC1,nt,nt,nt,nt,11,nt
SMILES,Ecoli tolC,PostGolgi ctrl,PLAP act,E coli WT exp,HePTP inh,PostGolgi yeast
c1ccc(OCCCCn2cnc3ccccc32)cc1,28,9,1,23,-6,0
O=C(NC1CC1)c1cc(-c2ccccn2)nc2ccccc12,nt,34*,0.9,2,nt,1
CC1=CCC2C(=O)N(c3cccc([N+](=O)[O-])c3)C(=O)C2C1 (stereo not given),nt,nt,nt,nt,-19,nt
Cc1ccc(Nc2nc(CSc3nnnn3-c3ccccc3)cs2)cc1,94*,34*,1,-20,-1,14
O=C(COc1ccc(Cl)cc1Br)Nc1ccc(Nc2ccccc2)cc1,nt,nt,nt,nt,-14,nt
CCOC(=O)CNC(=O)c1ccc(C#CC(C)(C)O)cc1,nt,nt,nt,nt,4,nt
CCn1ncc(Br)c1C(=O)Nc1ccc(C(=O)OC(C)C)cc1,nt,5,0.9,15,nt,-7
Cc1ccccc1OCCCCn1cnc2ccccc21,nt,36*,1.2,12,nt,5
C=CCOC(=O)C(C#N)c1nc2ccccc2nc1N1CCCC1 (stereo not given),96*,10,1.2,4,-5,0
Cc1cc(=O)[nH]c(SCC(=O)c2ccc(C)c(C)c2)n1,5,3,0.9,1,9,87*
Cc1cc(-c2ccccc2)n(-c2ccc(C(=O)N3CCN(c4ncccn4)CC3)cc2)n1,11,61*,1.6,-3,5,-3
Fc1ccc(N2CCN(c3ccc4c(C(F)(F)F)cc(C(F)(F)F)nc4n3)CC2)cc1,nt,75*,1.2,-12,nt,14
COc1ccc(Cc2nnc(SCC(=O)Nc3ncc(C)s3)o2)cc1,-4,10,1,-2,10,-2
CC(C)COc1ccc2c(c1)c1c3c(nccn32)CCC1,nt,nt,nt,nt,5,nt
O=C(COc1ccccc1F)NC1CCN(Cc2ccccc2)CC1,nt,28,1.6,0,nt,54*
CC1(C)CC(=O)C2=C(C1)Nc1ccccc1N(C(=O)Cc1ccccc1)C2c1cccc(O)c1 (stereo not given),nt,nt,nt,nt,0,nt
COc1ccc(CN(C(=O)Cc2cccs2)C(C(=O)NC2CCCC2)c2ccncc2)cc1 (stereo not given),nt,2,1.5,3,nt,38*
O=C(CCSc1nnc(-c2ccncc2)o1)Nc1ccccc1,-6,3,1,0,13,1
Cc1cc(Cl)ccc1NC(=O)CCC(=O)N/N=C/c1cccs1,nt,nt,nt,nt,1,nt
CCCc1cc(C(=O)Nc2cc(OC)c(Cl)cc2OC)no1,2,8,0.9,3,-3,-7
CCC(=O)N1CCc2cc(S(=O)(=O)NC(CC(C)C)C(=O)N3CCc4ccccc43)ccc21 (stereo not given),-3,12,1,-3,2,-6
COc1cc(OC)c(OC)cc1/C=N/N=C(\N)c1nonc1N,nt,nt,nt,nt,4,nt
O=C1N=c2ccccc2=C1c1sc(Nc2ccc(O)cc2)nc1O,nt,nt,nt,nt,104*,nt
O=C(c1cc2nc(-c3ccco3)cc(C(F)(F)F)n2n1)N1CCN(Cc2ccccc2)CC1,nt,6,1.8,-9,nt,8
Cc1ccc(N(CC(=O)Nc2ccc3c(c2)OCCO3)S(=O)(=O)c2c(C)noc2C)cc1,65*,23,1,-8,10,-6
SMILES,Ecoli tolC,PostGolgi ctrl,PLAP act,E coli WT exp,HePTP inh,PostGolgi yeast
O=C(NC1=Nc2cccc3cccc1c23)c1cccc(C(F)(F)F)c1,nt,nt,nt,nt,4,nt
O=C(C1CN(S(=O)(=O)c2ccccc2)CCN1S(=O)(=O)c1ccccc1)N1CCCCCC1 (stereo not given),6,20,1.1,-3,50*!,-2
COc1ccc(C2NC(=S)NC(C)=C2C(=O)Nc2ccccc2)c(OC)c1 (stereo not given),nt,nt,nt,nt,0,nt
CC(C)C(C)(C#N)NC(=O)CSc1ncnc2sc(-c3ccccc3)cc12 (stereo not given),nt,40*,0.9,-14,nt,-12
Nc1c([N+](=O)[O-])cc(Cl)c2c1C(=O)c1ccccc1C2=O,nt,nt,nt,nt,5,nt
COc1ccccc1N1C(=O)C(=Cc2cccn2C)C(=O)NC1=S,nt,nt,nt,nt,102*,nt
O=C(NCc1ccc2c(c1)OCO2)c1ccc(COc2cccc(Cl)c2)o1,79*,60*,1.1,22,2,6
CC1CCN(C(=O)c2ccccc2NC(=O)c2ccco2)CC1,nt,nt,nt,nt,103*,nt
